CHRM4 antagonist: CHRM4 antagonism in calcium assay; CHO-hM4 cells, ACh EC80, Fluo-8 calcium fluorescence; inhibition, % at 3 µM; actives 0.73% (n = 360,000); AID 624125;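 active = inhibition above its plate's cutoff, the mean inhibition of sample wells plus 3 SD, cut at about 27% in these data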;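 also: 0% = acetylcholine EC80 with DMSO and 100% = DMSO without agonist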
CHRM5 PAM: potentiates acetylcholine response at human M5 receptor; P08912; CHO-K1 hM5, Fluo-8 calcium, ACh EC20 PAM; 0% = ACh EC20, 100% = ACh EC100; activation, % at 3 µM; actives 0.3% (n = 360,000);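 active = activation above the run cutoff, the mean activation of all test compounds plus 3 SD, cut at about 18% in these data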
Target sequence (P08912 whole entry, looked up): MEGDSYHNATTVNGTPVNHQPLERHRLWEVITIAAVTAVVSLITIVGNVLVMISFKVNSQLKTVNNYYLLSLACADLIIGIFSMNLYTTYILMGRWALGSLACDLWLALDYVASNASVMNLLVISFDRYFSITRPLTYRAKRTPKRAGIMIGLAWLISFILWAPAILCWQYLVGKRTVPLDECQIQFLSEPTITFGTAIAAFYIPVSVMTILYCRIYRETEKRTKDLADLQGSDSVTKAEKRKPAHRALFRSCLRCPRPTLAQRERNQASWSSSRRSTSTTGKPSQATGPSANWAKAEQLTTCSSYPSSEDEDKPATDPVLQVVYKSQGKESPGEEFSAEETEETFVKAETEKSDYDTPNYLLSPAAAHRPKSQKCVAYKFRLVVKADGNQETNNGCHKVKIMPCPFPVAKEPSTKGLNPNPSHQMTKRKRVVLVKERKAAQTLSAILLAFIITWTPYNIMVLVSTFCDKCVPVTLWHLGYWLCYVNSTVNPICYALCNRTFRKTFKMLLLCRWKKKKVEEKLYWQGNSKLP
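Measured by: Fluo-8 calcium fluorescence; material: human M5 receptor in CHO-K1 cells; schedule: Post-acetylcholine fluorescence recording 140 s; benchmarks: low control EC20 acetylcholine (0%), high control EC100 acetylcholine (100%); read-out: Max/basal fluorescence ratio as % of EC20–EC100 ACh window; compound: single dose, 3 µM nominal final test concentration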
CHRM4 PAM: positive allosteric modulators of human muscarinic M4 receptor. activation, % at 3 µM. CHO-K1 hM4/Gqi5, Fluo-8 calcium fluorescence, ACh EC20; 0% = ACh EC20, 100% = maximal ACh. AID 624126. actives 0.4% (n = 360,000). P08173;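 active = activation above its plate's cutoff, the mean activation of sample wells plus 3 SD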
CHRM4 agonist: agonists of human muscarinic M4 receptor (CHRM4) | CHO-K1 hM4/Gqi5, Fluo-8 calcium fluorescence; vehicle 0%, full acetylcholine response 100% | P08173 | actives 0.14% (n = 360,000) | activation, % at 3 µM;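 active = activation above the run mean over all test wells plus 3 SD, cut at about 32% in these data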;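 also: peak over basal fluorescence ratio per well then scaled between controls; 0% = DMSO wells and 100% = acetylcholine at EC100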
M5 ag: agonists of human muscarinic M5 receptor (CHRM5). P08912. AID 624037. actives 0.19% (n = 360,000). CHO-K1 hM5 cells, Fluo-8 calcium fluorescence; 0% DMSO wells, 100% maximal acetylcholine response. activation, % at 3 µM;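 active = activation above the run's mean over test compounds plus 3 SD, cut at about 23% in these data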;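 also: signal is peak over basal fluorescence ratio across the kinetic read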
CHRM5 antagonist: blocks acetylcholine activation of human M5 receptor; CHO-hM5 cells, Fluo-8 calcium fluorescence, ACh EC80; inhibition, % at 3 µM; actives 0.59% (n = 360,000);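 active = inhibition above a per-plate cutoff, the mean of that plate's test compounds plus 3 SD, cut at about 27% in these data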;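 also: 0% = acetylcholine EC80 with DMSO and 100% = DMSO without agonist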
* marks the source's active call; other numbers are inactive results. This is a sample that favours compounds with a hit; in the whole collection about 1.8% have one here.

SMILES	CHRM4 antagonist	CHRM5 PAM	CHRM4 PAM	CHRM4 agonist	M5 ag	CHRM5 antagonist
COC(=O)[C@]12CCCCC=C1N(CCc1ccc(OC)c(OC)c1)C(=O)[C@H](CC(=O)N1CCCCC1)C2	-3	-19	-13	22	4	25
CN1CCN(Cc2cccc(Oc3ccc(Cl)cc3)c2)CC1	14	-16	-17	6	-6	35*
COCCNC(=O)C1(C)CCCN(C(=O)c2cccc3ccccc23)C1 (centres undefined)	3	-5	2	0	0	30*
Cc1ccc2c(c1)C(=O)C(=O)N2CCOc1ccccc1	6	3	8	1	24*	6
C[C@H](NC(=O)CCC1CCC(=O)N1)c1ccccc1 (some centres undefined)	1	3	-1	1	2	11
CSc1nc(SC(C)C(=O)O)c2c3c(sc2n1)COC(C)(C)C3 (centres undefined)	-5	7	8	0	-2	2
CCOc1ccccc1NC(=O)CCN1CCN(S(=O)(=O)c2ccc(Br)cc2)CC1	3	-1	16*	6	7	-4
COc1cc(C(C(=O)NCc2ccccc2)N(C(=O)c2snc(C(N)=O)c2N)C2CCCC2)cc(OC)c1OC (centres undefined)	-26	8	16	4	2	-6
CC(C)[N+](C)(C)CC(O)CN(c1ccccc1)c1ccccc1 (centres undefined)	17	-35	-22	0	-17	27*
CCOC(=O)c1cc(-c2ccccc2)nn1CCC#N	-4	4	4	0	2	3
Cc1ccc(NS(=O)(=O)c2ccc(C(=O)N3CC(C)CC(C)C3)cc2)cc1 (centres undefined)	35*	-15	-19	107*	56*	31*
COc1cc(NC(=O)CSc2ncnc3scc(-c4ccccc4)c23)c(C(=O)O)cc1OC	-4	5	-1	1	1	-6
Cc1cccc(-c2nnc3n2N=C(c2ccccc2)CS3)c1	0	-7	5	3	-5	8
CCn1c(C)nc2cc(S(=O)(=O)C(F)(F)C(F)C(F)(F)F)ccc21 (centres undefined)	4	-14	-10	14	7	27*
CN(C)C(=O)CSc1nc2ccccc2n1Cc1ccccc1	0	-9	-5	0	-8	12
O=C(COC(=O)c1ccccc1O)NCCc1c[nH]c2ccccc12	-1	-19	2	5	-2	12
O=S(=O)(Cc1ccccc1)NCCc1cccc(Cl)c1	7	-5	-3	-1	0	7
COc1ccc(Cn2ccnc2)cc1[N+](=O)[O-]	3	1	-2	1	-4	-6
O=C(CCCN1CCN(c2ccccc2)CC1)c1ccc(F)cc1	-19	0	0	2	-3	-3
CCOC(=O)N1CCN(C(=O)c2cccc(S(=O)(=O)Nc3ccc(Br)cc3)c2)CC1	-2	-6	-2	2	5	5
COc1ccc(C(=O)N2CCOCC2c2cc(C(=O)NCc3ccccc3)no2)cc1 (centres undefined)	-12	0	8	2	0	-3
CNCCC=C1c2ccccc2C=Cc2ccccc21	90*	-18	-18	4	1	99*
CCO[C@H]1OC(C(=O)NCc2nc3ccccc3[nH]2)=C[C@@H](C2CC2)[C@@H]1CCCO	-8	11	24*	1	1	2

Source: PubChem (The Scripps Research Institute Molecular Screening Center)
